Results: ChEMBL document CHEMBL4689842, “EUbOPEN Chemogenomics Library wave 1” (2021)

Test system: Fibroblast
Assay: Multiplex assay against human fibroblast
Format: toxicity, cell-based
Summary of the method: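 With compound added, live cells were imaged on a CQ1 microscope at 37°C and 5% CO2; staining with Hoechst33342, BioTracker Green Microtubule Cytoskeleton Dye, MitoTracker Red and Annexin V Alexa Fluor 680 had been done at seeding. The CellPathfinder machine-learning gating scheme split cells into Hoechst high-intensity objects or normal cells, normal cells into healthy, pyknosed or fragmented nuclei, and pyknosed cells into mitotic or apoptotic. The tubulin, mitochondrial-mass and membrane-permeability phenotypes are per cents of healthy-nucleus cells.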

[1] = 12 h, 1 µM, compound concentration 1 uM, replicate 1
[2] = 12 h, 1 µM, compound concentration 1 uM, replicate 2
[3] = 12 h, 10 µM, compound concentration 10 uM, replicate 1
[4] = 12 h, 10 µM, compound concentration 10 uM, replicate 2
[5] = 24 h, 1 µM, compound concentration 1 uM, replicate 1
[6] = 24 h, 1 µM, compound concentration 1 uM, replicate 2
[7] = 24 h, 10 µM, compound concentration 10 uM, replicate 1
[8] = 24 h, 10 µM, compound concentration 10 uM, replicate 2
[9] = 48 h, 1 µM, compound concentration 1 uM, replicate 1
[10] = 48 h, 1 µM, compound concentration 1 uM, replicate 2
[11] = 48 h, 10 µM, compound concentration 10 uM, replicate 1
[12] = 48 h, 10 µM, compound concentration 10 uM, replicate 2

`Cc1csc2c(N[C@@H](C)CN3CCN(S(=O)(=O)c4ccc(Cl)c(Cl)c4)CC3)ncnc12` was tested, and the “Population Apoptotic (%)” value [1] was 56%, the “Population Fragmented Nuclei (%)” value [1] was 22% and the “Population Healthy Nuclei (%)” value [1] was 46%. For the same molecule, the “Population Hoechst High Intensity Objects (%)” value [1] was 5%, the “Population Membrane Permeable-Phenotype (%)” value [1] was 33% and the “Population Mitochondria Different-Phenotype (%)” value [1] was 21%. For the same molecule, the “Population Mitotic Cells (%)” value [1] was 43%, the “Population Normal (%)” value [1] was 94% and the “Population Pyknosed Nuclei (%)” value [1] was 31%. The “Population Tubulin-Different-Phenotype (%)” value [1] was 87%, the “Total Cell Count” value [1] was 149 and the “Population Apoptotic (%)” value [2] was 16%. The “Population Fragmented Nuclei (%)” value [2] was 5%, the “Population Healthy Nuclei (%)” value [2] was 84% and the “Population Membrane Permeable-Phenotype (%)” value [2] was 6%. The “Population Mitochondria Different-Phenotype (%)” value [2] was 33%, the “Population Mitotic Cells (%)” value [2] was 83% and the “Population Normal (%)” value [2] was 95%. The “Population Pyknosed Nuclei (%)” value [2] was 10%, the “Population Tubulin-Different-Phenotype (%)” value [2] was 47% and the “Total Cell Count” value [2] was 48. For the same molecule, the “Population Apoptotic (%)” value [3] was 52%, the “Population Fragmented Nuclei (%)” value [3] was 32% and the “Population Healthy Nuclei (%)” value [3] was 29%. For the same molecule, the “Population Hoechst High Intensity Objects (%)” value [3] was 21%, the “Population Membrane Permeable-Phenotype (%)” value [3] was 23% and the “Population Mitochondria Different-Phenotype (%)” value [3] was 42%. The “Population Mitotic Cells (%)” value [3] was 47%, the “Population Normal (%)” value [3] was 78% and the “Population Pyknosed Nuclei (%)” value [3] was 38%. For the same molecule, the “Population Tubulin-Different-Phenotype (%)” value [3] was 92%, the “Total Cell Count” value [3] was 113 and the “Population Apoptotic (%)” value [4] was 75%. The “Population Fragmented Nuclei (%)” value [4] was 12%, the “Population Healthy Nuclei (%)” value [4] was 67% and the “Population Hoechst High Intensity Objects (%)” value [4] was 4%. For the same molecule, the “Population Membrane Permeable-Phenotype (%)” value [4] was 56%, the “Population Mitochondria Different-Phenotype (%)” value [4] was 98% and the “Population Mitotic Cells (%)” value [4] was 25%. For the same molecule, the “Population Normal (%)” value [4] was 95%, the “Population Pyknosed Nuclei (%)” value [4] was 19% and the “Population Tubulin-Different-Phenotype (%)” value [4] was 98%. For the same molecule, the “Total Cell Count” value [4] was 60, the “Population Apoptotic (%)” value [5] was 59% and the “Population Fragmented Nuclei (%)” value [5] was 26%. The “Population Healthy Nuclei (%)” value [5] was 44%, the “Population Hoechst High Intensity Objects (%)” value [5] was 8% and the “Population Membrane Permeable-Phenotype (%)” value [5] was 19%. The “Population Mitochondria Different-Phenotype (%)” value [5] was 33%, the “Population Mitotic Cells (%)” value [5] was 40% and the “Population Normal (%)” value [5] was 91%. For the same molecule, the “Population Pyknosed Nuclei (%)” value [5] was 29%, the “Population Tubulin-Different-Phenotype (%)” value [5] was 90% and the “Total Cell Count” value [5] was 156. The “Population Apoptotic (%)” value [6] was 60%, the “Population Fragmented Nuclei (%)” value [6] was 11% and the “Population Healthy Nuclei (%)” value [6] was 73%. For the same molecule, the “Population Hoechst High Intensity Objects (%)” value [6] was 4%, the “Population Membrane Permeable-Phenotype (%)” value [6] was 11% and the “Population Mitochondria Different-Phenotype (%)” value [6] was 25%. The “Population Normal (%)” value [6] was 95%, the “Population Pyknosed Nuclei (%)” value [6] was 14% and the “Population Tubulin-Different-Phenotype (%)” value [6] was 23%. The “Total Cell Count” value [6] was 64, the “Population Apoptotic (%)” value [7] was 67% and the “Population Fragmented Nuclei (%)” value [7] was 36%. For the same molecule, the “Population Healthy Nuclei (%)” value [7] was 24%, the “Population Hoechst High Intensity Objects (%)” value [7] was 23% and the “Population Membrane Permeable-Phenotype (%)” value [7] was 19%. The “Population Mitochondria Different-Phenotype (%)” value [7] was 71%, the “Population Mitotic Cells (%)” value [7] was 32% and the “Population Normal (%)” value [7] was 76%. For the same molecule, the “Population Pyknosed Nuclei (%)” value [7] was 39%, the “Population Tubulin-Different-Phenotype (%)” value [7] was 80% and the “Total Cell Count” value [7] was 113. The “Population Apoptotic (%)” value [8] was 80%, the “Population Fragmented Nuclei (%)” value [8] was 15% and the “Population Healthy Nuclei (%)” value [8] was 57%. The “Population Hoechst High Intensity Objects (%)” value [8] was 4%, the “Population Membrane Permeable-Phenotype (%)” value [8] was 80% and the “Population Mitochondria Different-Phenotype (%)” value [8] was 97%. For the same molecule, the “Population Mitotic Cells (%)” value [8] was 19%, the “Population Normal (%)” value [8] was 95% and the “Population Pyknosed Nuclei (%)” value [8] was 26%. The “Population Tubulin-Different-Phenotype (%)” value [8] was 97%, the “Total Cell Count” value [8] was 72 and the “Population Apoptotic (%)” value [9] was 67%. The “Population Fragmented Nuclei (%)” value [9] was 22%, the “Population Healthy Nuclei (%)” value [9] was 53% and the “Population Hoechst High Intensity Objects (%)” value [9] was 9%. For the same molecule, the “Population Membrane Permeable-Phenotype (%)” value [9] was 33%, the “Population Mitochondria Different-Phenotype (%)” value [9] was 17% and the “Population Mitotic Cells (%)” value [9] was 32%. For the same molecule, the “Population Normal (%)” value [9] was 90%, the “Population Pyknosed Nuclei (%)” value [9] was 24% and the “Population Tubulin-Different-Phenotype (%)” value [9] was 96%. For the same molecule, the “Total Cell Count” value [9] was 155, the “Population Apoptotic (%)” value [10] was 100% and the “Population Fragmented Nuclei (%)” value [10] was 31%. The “Population Healthy Nuclei (%)” value [10] was 67%, the “Population Hoechst High Intensity Objects (%)” value [10] was 8% and the “Population Membrane Permeable-Phenotype (%)” value [10] was 9%. For the same molecule, the “Population Mitochondria Different-Phenotype (%)” value [10] was 7%, the “Population Mitotic Cells (%)” value [10] was 0% and the “Population Normal (%)” value [10] was 91%. For the same molecule, the “Population Pyknosed Nuclei (%)” value [10] was 0%, the “Population Tubulin-Different-Phenotype (%)” value [10] was 93% and the “Total Cell Count” value [10] was 123. The “Population Apoptotic (%)” value [11] was 100%, the “Population Fragmented Nuclei (%)” value [11] was 33% and the “Population Healthy Nuclei (%)” value [11] was 37%. For the same molecule, the “Population Hoechst High Intensity Objects (%)” value [11] was 40%, the “Population Membrane Permeable-Phenotype (%)” value [11] was 21% and the “Population Mitochondria Different-Phenotype (%)” value [11] was 56%. The “Population Mitotic Cells (%)” value [11] was 0%, the “Population Normal (%)” value [11] was 59% and the “Population Pyknosed Nuclei (%)” value [11] was 29%. For the same molecule, the “Population Tubulin-Different-Phenotype (%)” value [11] was 82%, the “Total Cell Count” value [11] was 104 and the “Population Apoptotic (%)” value [12] was 57%. For the same molecule, the “Population Fragmented Nuclei (%)” value [12] was 44%, the “Population Healthy Nuclei (%)” value [12] was 47% and the “Population Hoechst High Intensity Objects (%)” value [12] was 25%. For the same molecule, the “Population Membrane Permeable-Phenotype (%)” value [12] was 2%, the “Population Mitochondria Different-Phenotype (%)” value [12] was 79% and the “Population Mitotic Cells (%)” value [12] was 42%. The “Population Normal (%)” value [12] was 75%, the “Population Pyknosed Nuclei (%)” value [12] was 7% and the “Population Tubulin-Different-Phenotype (%)” value [12] was 95%. The “Total Cell Count” value [12] was 120.
